In ChEMBL document CHEMBL1806449, “A class of Trp-Trp-AA-OBzl: Synthesis, in vitro anti-proliferation/in vivo anti-tumor evaluation, intercalation-mechanism investigation and 3D QSAR analysis” (Eur J Med Chem, 2011):
Peptide text beside a SMILES is read from it. * marks the point of attachment. OBn = c1ccc(CO*)cc1

How the values were obtained:
[1] = test system: Mus musculus; experiment: Toxicity in ICR mouse xenografted with mouse S180 cells assessed as effect on liver weight at 2 umol/kg; assay type: organism-based, CCRF S-180; conditions: in vivo
[2] = test system: CCRF S-180; experiment: Antiproliferative activity against mouse S180 cells after 48 hrs by MTT assay; assay type: functional, cell-based; conditions: CCRF S-180, 48 h
[3] = test system: K562; experiment: Antiproliferative activity against human K562 cells after 48 hrs by MTT assay; assay type: functional, cell-based; conditions: K562, 48 h
[4] = test system: B16; experiment: Antiproliferative activity against mouse B16 cells after 48 hrs by MTT assay; assay type: functional, cell-based; conditions: B16, 48 h
[5] = test system: H22; experiment: Antiproliferative activity against mouse H22 cells after 48 hrs by MTT assay; assay type: functional, cell-based; conditions: H22, 48 h
[6] = test system: HepG2; experiment: Antiproliferative activity against human HepG2 cells after 48 hrs by MTT assay; assay type: functional, cell-based; conditions: HepG2, 48 h
[7] = test system: CCRF S-180; experiment: Antitumor activity against mouse S180 cells xenografted in ICR mouse assessed as tumor growth inhibition at 8.9 umol/kg, ip administered 1 day after tumor inoculation qd for 7 days; assay type: functional; conditions: CCRF S-180, ip, read-out: GI
In short: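 Male ICR mice 10–12 weeks; S180 from ascites serially transplanted weekly; 1×10^7 viable cells in 0.2 ml NS implanted s.c. at right oxter; 24 h later randomized (10 per group); daily i.p. 8.9, 0.89 or 0.089 µmol/kg/day in 0.2 ml NS, 7 days; NS and cytarabine controls; sacrificed 24 h after last dose; inhibition % = [1−(Tw/Cw)]×100.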

[8] = test system: Mus musculus; experiment: Toxicity in ICR mouse xenografted with mouse S180 cells assessed as effect on brain weight at 2 umol/kg; assay type: organism-based, CCRF S-180; conditions: in vivo
[9] = test system: Mus musculus; experiment: Toxicity in ICR mouse xenografted with mouse S180 cells assessed as effect on kidney weight at 2 umol/kg; assay type: organism-based, CCRF S-180; conditions: in vivo
[10] = test system: Mus musculus; experiment: Toxicity in ICR mouse xenografted with mouse S180 cells assessed as increase in body weight at 2 umol/kg; assay type: organism-based, CCRF S-180; conditions: in vivo
[11] = test system: Mus musculus; experiment: Toxicity in ICR mouse xenografted with mouse S180 cells assessed as increase in spleen index at 2 umol/kg; assay type: organism-based, CCRF S-180; conditions: in vivo
[12] = test system: Mus musculus; experiment: Toxicity in ICR mouse xenografted with mouse S180 cells assessed as increase in spleen index at 8.9 umol/kg; assay type: organism-based, CCRF S-180; conditions: in vivo
In short: (§1)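 S180-bearing male ICR mice (10–12 weeks; 1×10^7 cells s.c. right oxter; 12 per group), daily i.p. 8.9 µmol/kg for seven days starting 24 h after implantation; NS, cytarabine and doxorubicin controls; liver, brain, kidney weights, spleen index and body-weight gain recorded.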

[13] = test system: Mus musculus; experiment: Toxicity in ICR mouse xenografted with mouse S180 cells assessed as effect on liver weight at 8.9 umol/kg; assay type: organism-based, CCRF S-180; conditions: in vivo; in short: as §1
[14] = test system: Mus musculus; experiment: Toxicity in ICR mouse xenografted with mouse S180 cells assessed as effect on brain weight at 8.9 umol/kg; assay type: organism-based, CCRF S-180; conditions: in vivo; in short: as §1
[15] = test system: Mus musculus; experiment: Toxicity in ICR mouse xenografted with mouse S180 cells assessed as effect on kidney weight at 8.9 umol/kg; assay type: organism-based, CCRF S-180; conditions: in vivo; in short: as §1
[16] = test system: Mus musculus; experiment: Toxicity in ICR mouse xenografted with mouse S180 cells assessed as increase in body weight at 8.9 umol/kg; assay type: organism-based, CCRF S-180; conditions: in vivo; in short: as §1
[17] = test system: Mus musculus; experiment: Acute toxicity in ICR mouse assessed as tremors at 500 mg/kg, ip administered qd for 7 days; assay type: organism-based; set-up: dose 500 mg/kg, route intraperitoneal; conditions: in vivo, 168 h
[18] = test system: Mus musculus; experiment: Acute toxicity in ICR mouse assessed as twitch at 500 mg/kg, ip administered qd for 7 days; assay type: organism-based; set-up: dose 500 mg/kg, route intraperitoneal; conditions: in vivo, 168 h
[19] = test system: Mus musculus; experiment: Acute toxicity in ICR mouse assessed as jumping at 500 mg/kg, ip administered qd for 7 days; assay type: organism-based; set-up: dose 500 mg/kg, route intraperitoneal; conditions: in vivo, 168 h
[20] = test system: Mus musculus; experiment: Acute toxicity in ICR mouse assessed as tetanus at 500 mg/kg, ip administered qd for 7 days; assay type: organism-based; set-up: dose 500 mg/kg, route intraperitoneal; conditions: in vivo, 168 h
[21] = test system: Mus musculus; experiment: Acute toxicity in ICR mouse assessed as supination at 500 mg/kg, ip administered qd for 7 days; assay type: organism-based; set-up: dose 500 mg/kg, route intraperitoneal; conditions: in vivo, 168 h
[22] = test system: Mus musculus; experiment: Acute toxicity in ICR mouse assessed as mortality at 500 mg/kg, ip administered qd for 7 days; assay type: organism-based; set-up: dose 500 mg/kg, route intraperitoneal; conditions: in vivo, 168 h
[23] = test system: Mus musculus; experiment: Acute toxicity in ICR mouse assessed as apparent changes in any organ at 500 mg/kg, ip administered qd for 7 days; assay type: organism-based; set-up: dose 500 mg/kg, route intraperitoneal; conditions: in vivo, 168 h
[24] = Acute toxicity in ip dosed ICR mouse assessed as lethal dose; assay type: organism-based; conditions: in vivo
In short: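 Male ICR mice, 24 weeks old, got a single i.p. injection of 500 mg/kg in 0.2 ml NS (normal saline). They were watched for 7 days for neurotoxic behaviour (tremor, twitch, jumping, tetanus, supination) and for death.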

| Structure (SMILES) | IC50 [2] [µM] | IC50 [3] [µM] | IC50 [4] [µM] | IC50 [5] [µM] | IC50 [6] [µM] | inhibition in vivo at 8.9 µmol/kg [7] [%] | Activity [12] | Activity [13] [g] | Activity [14] [g] | Activity [15] [g] | Activity [16] [g] | Activity [17] | Activity [18] | Activity [19] | Activity [20] | Activity [21] | Activity [22] | Activity [23] | LD50 [24] [mg/kg] | further results |
| --- | --- | --- | --- | --- | --- | --- | --- | --- | --- | --- | --- | --- | --- | --- | --- | --- | --- | --- | --- | --- |
| COc1cccc2c1C(=O)c1c(O)c3c(c(O)c1C2=O)C[C@@](O)(C(=O)CO)C[C@@H]3O[C@H]1C[C@H](N)[C@H](O)[C@H](C)O1 [DOXORUBICIN] | 29.2 | 17.2 | 21.5 | 36.5 | 17.5 | 48.2 | – | – | – | – | – | – | – | – | – | – | – | – | – | Activity [1]: 1.61 g; Activity [8]: 0.25 g; Activity [9]: 0.15 g; Activity [10]: 6.12 g; Activity [11]: 7.31 |
| N[C@@H](Cc1c[nH]c2ccccc12)C(=O)N[C@@H](Cc1c[nH]c2ccccc12)C(=O)N[C@@H](Cc1ccc(O)cc1)C(=O)OCc1ccccc1 (H-Trp-Trp-Tyr-OBn) | 36 | 45.7 | 36 | 39.6 | 43.2 | 20.2 | 7.5 | 1.78 | 0.27 | 0.16 | 9.76 | Non-toxic | Non-toxic | Non-toxic | Non-toxic | Non-toxic | Non-toxic | Non-toxic | > 500 | – |
| N[C@@H](Cc1c[nH]c2ccccc12)C(=O)N[C@@H](Cc1c[nH]c2ccccc12)C(=O)N[C@@H](CO)C(=O)OCc1ccccc1 (H-Trp-Trp-Ser-OBn) | 41.2 | 41.6 | 54.3 | 46.3 | 46.6 | 18.1 | 7.59 | 1.73 | 0.28 | 0.16 | 9.95 | Non-toxic | Non-toxic | Non-toxic | Non-toxic | Non-toxic | Non-toxic | Non-toxic | > 500 | – |
| C[C@@H](O)[C@H](NC(=O)[C@H](Cc1c[nH]c2ccccc12)NC(=O)[C@@H](N)Cc1c[nH]c2ccccc12)C(=O)OCc1ccccc1 (H-Trp-Trp-Thr-OBn) | 11.8 | 12 | 16 | 14 | 13.7 | 61.2 | 8.21 | 1.81 | 0.3 | 0.15 | 9.99 | Non-toxic | Non-toxic | Non-toxic | Non-toxic | Non-toxic | Non-toxic | Non-toxic | > 500 | – |
| N[C@@H](Cc1c[nH]c2ccccc12)C(=O)N[C@@H](Cc1c[nH]c2ccccc12)C(=O)N[C@@H](CCC(=O)O)C(=O)OCc1ccccc1 (H-Trp-Trp-Glu-OBn) | 13.4 | 11 | 20.8 | 13.7 | 21 | 55.3 | 7.92 | 1.86 | 0.27 | 0.17 | 9.94 | Non-toxic | Non-toxic | Non-toxic | Non-toxic | Non-toxic | Non-toxic | Non-toxic | > 500 | – |
| CSCC[C@H](NC(=O)[C@H](Cc1c[nH]c2ccccc12)NC(=O)[C@@H](N)Cc1c[nH]c2ccccc12)C(=O)OCc1ccccc1 (H-Trp-Trp-Met-OBn) | 49.1 | 41.6 | 65.4 | 49.1 | 52.7 | 16.9 | 7.69 | 1.74 | 0.28 | 0.16 | 8.93 | Non-toxic | Non-toxic | Non-toxic | Non-toxic | Non-toxic | Non-toxic | Non-toxic | > 500 | – |
| N[C@@H](Cc1c[nH]c2ccccc12)C(=O)N[C@@H](Cc1c[nH]c2ccccc12)C(=O)N1CCC[C@H]1C(=O)OCc1ccccc1 (H-Trp-Trp-Pro-OBn) | 12.5 | 12.9 | 17.2 | 15.5 | 14.7 | 58 | 8.01 | 1.81 | 0.27 | 0.15 | 10.24 | Non-toxic | Non-toxic | Non-toxic | Non-toxic | Non-toxic | Non-toxic | Non-toxic | > 500 | – |
